Experimental data: ChEMBL document CHEMBL2176996, “Synthesis and structure-affinity relationships of selective high-affinity 5-HT(4) receptor antagonists: application to the design of new potential single photon emission computed tomography tracers” (J Med Chem, 2012)

How the values were obtained:
[1] = molecular target: 5-hydroxytryptamine receptor 4 (Cavia porcellus) (UniProt O70528); assay: Displacement of [3H]GR113808 from 5HT4R in guinea pig striatal membranes at 10 nM; type: cell membranes; conditions: Striatum, Membrane
Outline: (§1)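 Native 5-HT4R in male guinea pig striatal membranes (HEPES 50 mM pH 7.4); 600 µg membrane incubated in duplicate with [3H]GR 113808 at 0.1 nM final, 37 °C, 30 min; filtration on PEI-soaked GF/B filters, cold buffer washes.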

[2] = molecular target: 5-hydroxytryptamine receptor 4 (Cavia porcellus) (UniProt O70528); assay: Displacement of [3H]GR113808 from 5HT4R in guinea pig striatal membranes at 1 uM; type: cell membranes; conditions: Striatum, Membrane; outline: as §1
[3] = molecular target: 5-hydroxytryptamine receptor 4 (Cavia porcellus, UniProt O70528); assay: Displacement of [3H]GR113808 from 5HT4R in guinea pig striatal membranes; type: cell membranes, Striatum, Membrane
[4] = molecular target: T1, 5-hydroxytryptamine receptor 4 (Homo sapiens, UniProt Q13639)
[5] = molecular target: T1, 5-hydroxytryptamine receptor 4; assay: Displacement of [3H]GR113808 from human recombinant 5HT4R expressed in HEK293T cells; type: cell-based, HEK-293T
[6] = molecular target: 5-hydroxytryptamine receptor 6 (Homo sapiens, UniProt P50406); assay: Binding affinity to human 5HT6 by Cerep protocol based assay
[7] = molecular target: T2, 5-hydroxytryptamine receptor 1A (Homo sapiens, UniProt P08908); assay: Binding affinity to human 5HT1A by Cerep protocol based assay
T2 sequence (P08908 whole entry): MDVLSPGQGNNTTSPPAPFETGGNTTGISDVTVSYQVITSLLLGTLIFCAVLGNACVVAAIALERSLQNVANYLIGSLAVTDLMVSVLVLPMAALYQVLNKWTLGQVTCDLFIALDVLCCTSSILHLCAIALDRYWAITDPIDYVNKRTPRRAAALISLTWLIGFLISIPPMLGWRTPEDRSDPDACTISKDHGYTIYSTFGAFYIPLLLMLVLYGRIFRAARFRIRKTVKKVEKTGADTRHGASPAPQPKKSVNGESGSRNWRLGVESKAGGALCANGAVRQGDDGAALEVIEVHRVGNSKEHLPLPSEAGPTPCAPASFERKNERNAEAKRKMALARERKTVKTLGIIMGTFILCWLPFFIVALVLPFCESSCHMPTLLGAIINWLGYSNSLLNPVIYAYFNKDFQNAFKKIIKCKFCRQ

[8] = molecular target: 5-hydroxytryptamine receptor 2B (Homo sapiens, UniProt P41595); assay: Binding affinity to human 5HT2B by Cerep protocol based assay
[9] = molecular target: 5-hydroxytryptamine receptor 7 (Homo sapiens, UniProt P34969); assay: Binding affinity to human 5HT7 by Cerep protocol based assay
[10] = molecular target: T3, 5-hydroxytryptamine receptor 2C (Homo sapiens, UniProt P28335); assay: Binding affinity to human 5HT2C by Cerep protocol based assay
T3 sequence (P28335 whole entry): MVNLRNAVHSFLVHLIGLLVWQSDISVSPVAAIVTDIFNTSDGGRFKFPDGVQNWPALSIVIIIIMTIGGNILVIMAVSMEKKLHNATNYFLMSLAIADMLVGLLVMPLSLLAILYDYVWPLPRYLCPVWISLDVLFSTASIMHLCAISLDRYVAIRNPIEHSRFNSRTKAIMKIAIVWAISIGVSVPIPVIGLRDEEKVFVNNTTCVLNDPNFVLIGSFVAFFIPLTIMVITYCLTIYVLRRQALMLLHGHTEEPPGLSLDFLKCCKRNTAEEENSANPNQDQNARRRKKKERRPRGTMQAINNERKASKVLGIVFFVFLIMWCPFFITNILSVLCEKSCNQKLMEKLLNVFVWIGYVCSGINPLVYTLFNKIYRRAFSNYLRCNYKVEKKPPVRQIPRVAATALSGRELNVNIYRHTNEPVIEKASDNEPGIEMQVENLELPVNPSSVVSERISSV

[11] = molecular target: 5-hydroxytryptamine receptor 1B (Homo sapiens, UniProt P28222); assay: Binding affinity to human 5HT1B by Cerep protocol based assay
[12] = molecular target: 5-hydroxytryptamine receptor 1E (Homo sapiens, UniProt P28566); assay: Binding affinity to human 5HT1E by Cerep protocol based assay
[13] = molecular target: T4, 5-hydroxytryptamine receptor 3A (Homo sapiens, UniProt P46098); assay: Binding affinity to human 5HT3 by Cerep protocol based assay
T4 sequence (P46098 whole entry): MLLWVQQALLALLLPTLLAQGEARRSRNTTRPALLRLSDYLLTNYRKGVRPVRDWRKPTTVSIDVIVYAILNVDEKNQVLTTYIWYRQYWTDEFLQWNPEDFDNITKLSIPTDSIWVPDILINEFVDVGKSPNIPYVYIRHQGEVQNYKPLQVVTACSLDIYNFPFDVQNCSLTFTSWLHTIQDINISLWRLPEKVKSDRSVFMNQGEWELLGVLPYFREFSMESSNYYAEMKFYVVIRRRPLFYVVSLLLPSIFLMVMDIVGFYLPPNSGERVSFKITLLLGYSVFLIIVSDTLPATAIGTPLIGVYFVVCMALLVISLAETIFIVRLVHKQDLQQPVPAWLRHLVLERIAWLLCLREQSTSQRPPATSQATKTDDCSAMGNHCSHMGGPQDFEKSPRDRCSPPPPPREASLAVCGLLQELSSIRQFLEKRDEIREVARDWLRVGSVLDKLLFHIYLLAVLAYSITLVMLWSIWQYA

[14] = molecular target: 5-hydroxytryptamine receptor 5A (Homo sapiens, UniProt P47898); assay: Binding affinity to human 5HT5A by Cerep protocol based assay
[15] = molecular target: 5-hydroxytryptamine receptor 1D (Homo sapiens, UniProt P28221); assay: Binding affinity to human 5HT1D by Cerep protocol based assay
[16] = molecular target: 5-hydroxytryptamine receptor 2A (Homo sapiens, UniProt P28223); assay: Binding affinity to human 5HT2A by Cerep protocol based assay
Chain of 5-hydroxytryptamine receptor 2A (P28223 whole entry): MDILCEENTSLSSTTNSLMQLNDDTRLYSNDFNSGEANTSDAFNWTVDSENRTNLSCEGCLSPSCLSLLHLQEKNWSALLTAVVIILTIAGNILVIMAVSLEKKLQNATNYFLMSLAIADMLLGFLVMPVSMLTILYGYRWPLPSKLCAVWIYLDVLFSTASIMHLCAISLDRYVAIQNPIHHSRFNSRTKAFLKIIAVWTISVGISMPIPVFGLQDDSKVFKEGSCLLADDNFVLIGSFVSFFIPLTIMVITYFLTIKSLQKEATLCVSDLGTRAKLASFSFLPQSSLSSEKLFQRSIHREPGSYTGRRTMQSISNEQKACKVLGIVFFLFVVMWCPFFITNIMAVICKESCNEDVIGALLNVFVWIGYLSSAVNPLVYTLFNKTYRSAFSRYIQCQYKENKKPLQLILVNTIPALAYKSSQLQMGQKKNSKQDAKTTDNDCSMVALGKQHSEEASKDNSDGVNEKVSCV

T1 sequence (Q13639 whole entry): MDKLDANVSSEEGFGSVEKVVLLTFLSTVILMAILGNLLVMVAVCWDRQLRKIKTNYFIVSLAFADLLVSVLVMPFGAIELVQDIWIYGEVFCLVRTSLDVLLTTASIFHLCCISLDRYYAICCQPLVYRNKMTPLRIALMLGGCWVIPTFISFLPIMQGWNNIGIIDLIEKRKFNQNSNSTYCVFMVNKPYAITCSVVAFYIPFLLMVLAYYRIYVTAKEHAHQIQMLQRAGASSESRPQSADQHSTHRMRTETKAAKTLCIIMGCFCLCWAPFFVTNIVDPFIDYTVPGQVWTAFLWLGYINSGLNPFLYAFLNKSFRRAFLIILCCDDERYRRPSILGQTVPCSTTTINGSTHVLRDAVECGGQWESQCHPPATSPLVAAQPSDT
Chain of 5-hydroxytryptamine receptor 4 (Cavia porcellus) (O70528 whole entry): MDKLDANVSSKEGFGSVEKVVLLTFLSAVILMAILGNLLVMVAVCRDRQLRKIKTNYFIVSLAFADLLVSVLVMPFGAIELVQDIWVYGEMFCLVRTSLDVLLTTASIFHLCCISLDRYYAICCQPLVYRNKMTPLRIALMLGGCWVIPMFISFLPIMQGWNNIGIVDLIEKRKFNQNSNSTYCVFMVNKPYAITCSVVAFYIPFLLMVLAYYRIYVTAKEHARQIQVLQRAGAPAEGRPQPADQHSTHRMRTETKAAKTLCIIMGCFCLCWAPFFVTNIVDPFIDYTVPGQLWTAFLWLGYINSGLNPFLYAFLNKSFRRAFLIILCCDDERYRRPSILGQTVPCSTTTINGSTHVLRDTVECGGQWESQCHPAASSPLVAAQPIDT
Chain of 5-hydroxytryptamine receptor 4 (Cavia porcellus, UniProt O70528) (O70528 whole entry): as above
Chain of 5-hydroxytryptamine receptor 1B (P28222 whole entry): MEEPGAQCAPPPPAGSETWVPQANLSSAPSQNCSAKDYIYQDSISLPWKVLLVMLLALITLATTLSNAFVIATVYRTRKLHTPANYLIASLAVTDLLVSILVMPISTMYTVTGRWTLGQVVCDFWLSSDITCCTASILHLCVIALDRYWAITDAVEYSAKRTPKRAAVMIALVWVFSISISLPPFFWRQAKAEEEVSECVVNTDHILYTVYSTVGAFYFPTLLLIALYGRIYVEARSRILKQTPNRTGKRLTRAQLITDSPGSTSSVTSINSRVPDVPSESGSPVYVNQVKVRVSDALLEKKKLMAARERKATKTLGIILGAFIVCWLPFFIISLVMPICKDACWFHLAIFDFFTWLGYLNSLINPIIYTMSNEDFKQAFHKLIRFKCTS
Chain of 5-hydroxytryptamine receptor 6 (P50406 whole entry): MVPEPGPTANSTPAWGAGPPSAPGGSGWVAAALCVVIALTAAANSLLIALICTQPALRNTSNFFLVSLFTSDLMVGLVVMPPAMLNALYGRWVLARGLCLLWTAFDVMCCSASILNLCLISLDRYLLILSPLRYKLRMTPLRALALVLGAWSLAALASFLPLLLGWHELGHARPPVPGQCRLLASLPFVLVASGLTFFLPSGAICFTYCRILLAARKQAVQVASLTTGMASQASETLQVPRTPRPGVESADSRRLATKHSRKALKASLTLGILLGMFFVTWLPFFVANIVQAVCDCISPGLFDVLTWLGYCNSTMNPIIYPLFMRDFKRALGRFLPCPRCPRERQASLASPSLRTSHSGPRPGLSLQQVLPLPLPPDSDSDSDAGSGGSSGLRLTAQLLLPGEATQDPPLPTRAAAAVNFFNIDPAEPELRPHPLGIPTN
Chain of 5-hydroxytryptamine receptor 1D (P28221 whole entry): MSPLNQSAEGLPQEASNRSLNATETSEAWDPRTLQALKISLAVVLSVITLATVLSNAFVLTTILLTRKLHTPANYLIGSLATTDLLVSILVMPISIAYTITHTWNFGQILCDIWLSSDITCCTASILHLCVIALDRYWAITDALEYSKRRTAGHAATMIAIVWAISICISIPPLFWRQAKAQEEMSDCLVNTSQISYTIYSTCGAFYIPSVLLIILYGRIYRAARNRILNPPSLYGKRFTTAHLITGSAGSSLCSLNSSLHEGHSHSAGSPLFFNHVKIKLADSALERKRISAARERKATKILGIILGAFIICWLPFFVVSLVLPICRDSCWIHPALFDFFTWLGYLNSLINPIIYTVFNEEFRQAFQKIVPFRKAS
Chain of 5-hydroxytryptamine receptor 2B (P41595 whole entry): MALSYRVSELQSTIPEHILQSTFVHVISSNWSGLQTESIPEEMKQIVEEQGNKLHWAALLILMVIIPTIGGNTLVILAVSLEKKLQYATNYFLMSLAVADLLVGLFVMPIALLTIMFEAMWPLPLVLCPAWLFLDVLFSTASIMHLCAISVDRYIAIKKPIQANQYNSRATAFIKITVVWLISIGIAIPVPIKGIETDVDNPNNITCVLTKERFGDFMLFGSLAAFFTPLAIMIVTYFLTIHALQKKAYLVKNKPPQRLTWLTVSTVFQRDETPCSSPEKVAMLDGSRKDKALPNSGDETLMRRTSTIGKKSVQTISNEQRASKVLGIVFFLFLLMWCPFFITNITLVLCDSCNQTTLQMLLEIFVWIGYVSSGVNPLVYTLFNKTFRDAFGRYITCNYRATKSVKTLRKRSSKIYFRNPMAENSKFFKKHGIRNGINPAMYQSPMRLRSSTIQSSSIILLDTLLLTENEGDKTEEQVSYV
Chain of 5-hydroxytryptamine receptor 5A (P47898 whole entry): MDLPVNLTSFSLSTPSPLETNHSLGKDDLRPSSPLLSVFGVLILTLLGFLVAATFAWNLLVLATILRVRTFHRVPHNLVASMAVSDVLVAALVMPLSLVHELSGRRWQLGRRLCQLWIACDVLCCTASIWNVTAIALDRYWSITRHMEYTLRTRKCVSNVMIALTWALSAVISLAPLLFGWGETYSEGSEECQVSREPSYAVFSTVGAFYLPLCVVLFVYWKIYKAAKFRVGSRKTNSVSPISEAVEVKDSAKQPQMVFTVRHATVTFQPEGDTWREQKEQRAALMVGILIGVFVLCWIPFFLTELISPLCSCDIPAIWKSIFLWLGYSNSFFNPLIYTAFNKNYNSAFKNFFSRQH
Chain of 5-hydroxytryptamine receptor 1E (P28566 whole entry): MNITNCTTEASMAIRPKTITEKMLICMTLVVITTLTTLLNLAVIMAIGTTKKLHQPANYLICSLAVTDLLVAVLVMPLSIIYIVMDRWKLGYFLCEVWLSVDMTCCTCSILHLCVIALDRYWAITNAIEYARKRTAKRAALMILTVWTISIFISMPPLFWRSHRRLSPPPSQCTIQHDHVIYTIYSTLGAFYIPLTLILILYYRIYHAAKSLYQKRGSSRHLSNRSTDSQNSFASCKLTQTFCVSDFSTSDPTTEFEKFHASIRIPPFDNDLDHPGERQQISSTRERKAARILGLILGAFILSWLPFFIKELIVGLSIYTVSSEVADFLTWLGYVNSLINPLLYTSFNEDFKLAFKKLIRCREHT
Chain of 5-hydroxytryptamine receptor 7 (P34969 whole entry): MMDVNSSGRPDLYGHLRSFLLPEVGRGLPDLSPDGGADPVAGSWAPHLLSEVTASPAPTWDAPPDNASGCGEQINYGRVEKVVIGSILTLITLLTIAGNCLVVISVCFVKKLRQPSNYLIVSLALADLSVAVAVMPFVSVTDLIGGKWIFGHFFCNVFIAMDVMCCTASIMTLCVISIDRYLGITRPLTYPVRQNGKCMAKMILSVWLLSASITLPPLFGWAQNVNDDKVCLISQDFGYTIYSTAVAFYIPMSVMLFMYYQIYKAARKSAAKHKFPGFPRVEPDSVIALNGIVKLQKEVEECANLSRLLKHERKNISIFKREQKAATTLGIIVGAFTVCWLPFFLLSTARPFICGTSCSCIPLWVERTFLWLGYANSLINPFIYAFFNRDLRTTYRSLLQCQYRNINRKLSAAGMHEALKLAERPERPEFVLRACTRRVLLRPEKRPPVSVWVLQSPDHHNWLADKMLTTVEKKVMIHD

Row | SMILES | inhibition [1] [%] | inhibition [2] [%] | Ki [3] [nM] | Ki [5] [nM] | further results
1 | CCCN1CCC(COc2nc3ccccc3c3ccc(OC)cc23)CC1 | 0 | 85 |  |  | 
2 | CCCN1CCC(COc2nc3ccc(OC)cc3c3ccccc23)CC1 |  |  | 233 |  | 
3 | CCCN1CCC(COc2nc3ccc(Cl)cc3c3ccccc23)CC1 | 0 | 27 |  |  | 
4 | CCCN1CCC(COc2nc3ccccc3c3cc(F)ccc23)CC1 |  |  | 209 |  | 
5 | CCCN1CCC(COc2nc3ccccc3c3ccc([N+](=O)[O-])cc23)CC1 | 0 | 54 |  |  | 
6 | CCCN1CCC(COc2nc3c(Cl)cccc3c3ccccc23)CC1 | 24 | 100 | 21.9 | 5 | EC50 [4]: 251 nM
7 | CCCN1CCC(COc2nc3ccccc3c3ncccc23)CC1 | 64 | 96 | 13.1 | 7.5 | Ki [6]: > 10 µM; Ki [7]: > 10 µM; Ki [8]: 627 nM; Ki [9]: > 10 µM; EC50 [4]: 10 nM; Ki [10]: 2790 nM; Ki [11]: > 10 µM; Ki [12]: > 10 µM; Ki [13]: 680 nM; Ki [14]: > 10 µM; Ki [15]: > 10000 nM; Ki [16]: > 10 µM
8 | CCCN1CCC(COc2nc3cc(OC)ccc3c3ccccc23)CC1 |  |  | 1900 |  | 
9 | CCCN1CCC(COc2nc3c(I)cccc3c3ncccc23)CC1 |  |  |  |  | Ki [7]: 5.63 µM; Ki [16]: 1.82 µM
10 | CCCN1CCC(COc2nc3c(OC)cccc3c3ccccc23)CC1 | 22 | 100 | 35 | 17 | Ki [6]: > 10 µM; Ki [7]: > 10 µM; Ki [8]: 29.3 nM; Ki [9]: 3.47 µM; EC50 [4]: 79.4 nM; Ki [10]: > 10000 nM; Ki [11]: > 10 µM; Ki [12]: > 10 µM; Ki [13]: > 10000 nM; Ki [14]: > 10 µM; Ki [15]: 2570 nM; Ki [16]: 5.96 µM
11 | CCCN1CCC(COc2nc3ccc(F)cc3c3ccccc23)CC1 | 0 | 47 |  |  | 
12 | CCCN1CCC(COc2nc3cc(F)ccc3c3ccccc23)CC1 |  |  | 101 | 33 | 
13 | Ic1ccc(CCCN2CCC(COc3nc4ccccc4c4ccccc34)CC2)cc1 | 3 | 100 | 115 |  | 
